Results from different studies.
Each line is one published result; the experiments were not run side by side.
Target: Calcium/calmodulin-dependent protein kinase kinase 1 (CAMKK1, Homo sapiens, UniProt Q8N5S9)

| SMILES | test | setting | measurement | value |
| --- | --- | --- | --- | --- |
| Cc1nn(C)cc1-c1nc2c(N3CCN(Cc4ccc(Cl)cc4)CC3)c(Cl)cnc2[nH]1 | binding, competition with immobilised ligand | 1 µM | remaining binding | 100% |
| Cn1cncc1[C@](O)(COc1ccc(C#N)cc1-c1ccc(OC(F)(F)F)cc1)c1ccc(C#N)cc1 | cell-free assay, competition with immobilised ligand | 1 µM | remaining binding | 77% |
| Cn1cc(-c2cccc(N3CCc4c(sc5c4CC(C)(C)C5)C3=O)c2CO)cc(Nc2ccncn2)c1=O | enzyme activity, inhibitor | 1 µM | inhibition | 4% |
| CC(C)(C)c1cc(C=C(C#N)C#N)cc(Br)c1O | enzyme activity, inhibitor | 0.5 µM | remaining activity | 120% |
| Nc1ncc(-c2nc(N3CCOCC3)nc(N3CCOCC3)n2)c(C(F)F)n1 | binding, competition with immobilised ligand | 10 µM | remaining binding | 70% |
| N#CC1(c2ccccn2)CCN(Cc2cc(C(=O)O)c(=O)n3ccccc23)CC1 | cell-free assay, competition with immobilised ligand | 1 µM | remaining binding | 100% |
| O=c1[nH]c2ccccc2n1C1CCN(Cc2ccc(-c3[nH]c4cc5ncnc5cc4nc3-c3ccccc3)cc2)CC1 | cell-free assay | 0.5 µM | remaining signal | 117% |
| COc1ncccc1-c1cnn2ccc(N3CCN(C(=O)OC(C)C)CC3)nc12 | binding, competition with immobilised ligand | 1 µM | remaining binding | 77% |
